ChEMBL document CHEMBL1135390, “Inotropic activity of hydroindene amidinohydrazones” (2002)

Assays:
Cavia porcellus [1] = species on record: Cavia porcellus; experiment: Inotropic activity on cardiac frequency on spontaneously beating guinea pig right atria, (from basal frequency).; format: functional, Heart
Outline: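 Isolated guinea pig right atrium, beating spontaneously, in oxygenated (95% O2/5% CO2) Tyrode-type solution at 34 °C. Resting tension 1 g, 60 min equilibration. Rate recorded isometrically via force transducer. Cumulative concentrations 10^-7 to 5×10^-4 M added at 30 min intervals, from DMSO stock (1% DMSO final in bath). Expressed as % of pre-drug control. Mean of at least five experiments.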

Cavia porcellus [2] = species on record: Cavia porcellus; experiment: Inotropic activity on electrically driven isolated Guinea pig left atria, (from basal force).; format: functional
Outline: (§1)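 Isolated guinea pig left atrium paced at 1 Hz via bipolar platinum electrodes (1 ms pulses, twice threshold voltage), in oxygenated (95% O2/5% CO2) Tyrode-type solution at 34 °C. Resting tension 1 g, 60 min equilibration. Isometric contraction amplitude measured. Cumulative 10^-7 to 5×10^-4 M at 30 min intervals, 1% DMSO final. Expressed as % of pre-drug control. Mean of at least five experiments.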

Cavia porcellus [3] = species on record: Cavia porcellus; experiment: Inotropic activity on electrically driven isolated Guinea pig atria; format: functional; outline: as §1
[4] = Cavia porcellus, Heart, read-out: Emax
[5] = Cavia porcellus, read-out: Emax

Structure (SMILES)	Emax (Cavia porcellus [1]; [4]) [%]	Emax (Cavia porcellus [2]; [5]) [%]	concentration at Emax (Cavia porcellus [3]) [mM]	Emax (Cavia porcellus [1]) [%]	Emax (Cavia porcellus [2]) [%]
C[C@]12CC/C(=N\N=C(N)N)C=C1CC[C@@H]2CO	22	-47	0.3		
COC(=O)/C=C\[C@H]1CCC2=C/C(=N/N=C(N)N)CC[C@@]21C	-54	-76	0.3		
C[C@]12CC/C(=N\N=C(N)N)C=C1CC[C@@H]2/C=C/[N+](=O)[O-]	-1.7	128	0.3		
C[C@]12CC/C(=N\N=C(N)N)C[C@@]1(O)CC[C@@H]2/C=N/N=C(N)N	-15	-59	0.3		
COC(=O)/C=C/[C@H]1CCC2=C(C)/C(=N/N=C(N)N)CC[C@@]21C	-0.2	-41	0.3		
C[C@]12CC/C(=N\N=C(N)N)C=C1CC[C@@H]2CN1C(=O)c2ccccc2C1=O	-18	86	0.1		
CC1=C2CC[C@@H](/C=N/N=C(N)N)[C@@]2(C)CC/C1=N\N=C(N)N	33.7	129	0.3		
C[C@]12CC/C(=N\N=C(N)N)C=C1CC[C@@H]2CN	-16	46	0.3		
CC1=C2CC[C@H](/C=N/N=C(N)N)[C@@]2(C)CC/C1=N\N=C(N)N	4.2	108	0.3		
COC(=O)/C=C/[C@H]1CCC2=C/C(=N/N=C(N)N)CC[C@@]21C	13.2	-67	0.3		
C[C@]12CC/C(=N\N=C(N)N)C=C1CC[C@@H]2/C=N/N=C(N)N (stereo in doubt; 3)				-5.4	132
C[C@]12CC/C(=N\N=C(N)N)C=C1CC[C@@H]2/C=N/N=C(N)N (stereo in doubt; 30)			0.3	-5.1	170
C[C@H]1O[C@@H](O[C@H]2[C@@H](O)C[C@H](O[C@H]3[C@@H](O)C[C@H](O[C@H]4CC[C@@]5(C)[C@H](CC[C@@H]6[C@@H]5C[C@@H](O)[C@]5(C)[C@@H](C7=CC(=O)OC7)CC[C@]65O)C4)O[C@@H]3C)O[C@@H]2C)C[C@H](O)[C@@H]1O [DIGOXIN]	-28.3	103	0.001		
C[C@]12CC[C@H]3[C@@H](CC[C@]4(O)C[C@@H](O)CC[C@]34C=O)[C@@]1(O)CC[C@@H]2C1=CC(=O)OC1 [STROPHANTHIDIN]	80.4	122	0.001		
